pIC50: −log10 of the molar value. Active and inactive are the calls of the source. The calls are words filed in the database; no cut-off is given here.
What was measured:
[1] = biological target: T1, DNA topoisomerase 2-alpha (Homo sapiens, UniProt P11388); experiment: Inhibition of human topoisomerase 2 p170alpha assessed as relaxation of lambda ZAPII plasmid Bluescript KS+ DNA at 100 uM by SDS electrophoresis
Summary of the method: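 Compound at 100 µM in 0.5% Cremophor EL, 30 min at 37 °C. Stopped with 1% SDS, then proteinase K 50 µg/mL and chloroform-isoamyl alcohol extraction. Run on 1% TAE agarose with ethidium bromide 0.5 µg/mL post-stain. Etoposide 100 µM as control.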

[2] = test system: Saccharomyces cerevisiae; experiment: DNA damaging activity against topoisomerase 2-deficient rad52Y mutant yeast at 200 ug/mL by agar well diffusion assay; type: functional, organism-based
Summary of the method: (§1)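 Yeast strains (rad52Y; RAD+ wild type) were seeded separately on 1% nutrient agar plates. Samples at 200 µg/mL in 1:1 DMSO-MeOH were placed in wells cut by removing 7 mm plugs. Activity was the width (mm) of the zone around the well with no visible yeast growth. Camptothecin and streptonigrin at 5 µg/mL served as controls.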

[3] = test system: Saccharomyces cerevisiae; experiment: DNA damaging activity against wild type DNA repairing RAD gene expressing yeast at 200 ug/mL by agar well diffusion assay; type: functional, organism-based; summary of the method: as §1
[4] = test system: Saccharomyces cerevisiae; experiment: DNA damaging activity against topoisomerase 2-deficient RS321N mutant yeast assessed as drug level required to produce 12 mm zone of inhibition by agar well diffusion assay; type: functional
Summary of the method: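 S. cerevisiae RS321N seeded on 1% nutrient agar. Samples in 1:1 DMSO-MeOH went into 7 mm wells. The read-out was the zone (mm) of no visible growth. Several concentrations were tested, and the dose giving a 12 mm zone (IC12) was calculated by regression.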

[5] = test system: Saccharomyces cerevisiae; experiment: DNA damaging activity against topoisomerase 2-deficient rad52Y mutant yeast assessed as drug level required to produce 12 mm zone of inhibition by agar well diffusion assay; type: functional
Summary of the method: (§2)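 Saccharomyces cerevisiae strains (RS321N, rad52Y, RAD+) were seeded separately onto 1% nutrient agar. Samples at 200 µg/mL in 1:1 DMSO-MeOH went into 7 mm wells, and the clear growth-free zone was measured in mm. For actives, several concentrations were tested, and the dose giving a 12 mm zone (IC12) came from regression. Camptothecin and streptonigrin at 5 µg/mL served as controls.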

[6] = test system: Saccharomyces cerevisiae; experiment: DNA damaging activity against wild type DNA repairing RAD gene expressing yeast assessed as drug level required to produce 12 mm zone of inhibition by agar well diffusion assay; type: functional; summary of the method: as §2
[7] = biological target: T1, DNA topoisomerase 2-alpha; experiment: Inhibition of human topoisomerase 2 p170alpha assessed as relaxation of lambda ZAPII plasmid Bluescript KS+ DNA by SDS electrophoresis
Summary of the method: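 Supercoiled pBlueScript KS(+) (about 200 ng) relaxed by 4 units human topo II (p170) in Tris-HCl pH 8.0 buffer with 120 mM KCl, 10 mM MgCl2, 0.5 mM ATP and DTT. Compound in 0.5% Cremophor EL, dilution series in triplicate, 30 min at 37 °C. SDS/proteinase K stop, then 1% TAE agarose gel with ethidium bromide staining. IC50 from the dilution series.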

[8] = test system: Nucleic Acid; experiment: Displacement of methyl green dye from DNA by spectrophotometry; type: nucleic-acid assay
Summary of the method: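 Daunomycin (50 µg/mL) was the positive control. Methyl green absorbance was read on a plate reader.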

[9] = biological target: T1, DNA topoisomerase 2-alpha; experiment: Inhibition of human topoisomerase 2 p170alpha assessed as movement supercoiled lambda ZAPII plasmid Bluescript KS+ DNA at 100 uM after 60 mins by electrophoretic mobility shift assay
Summary of the method: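 Mobility shift with pBlueScript KS(+) and 6 units human topo II (p170) in ATP-free buffer. Buffer, running buffer and gel were all at pH 6.4. Compound at 100 µM, with etoposide 50 µM as control. No SDS/proteinase K stop; samples loaded directly onto a TAE gel containing 1.0 µg/mL ethidium bromide.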

[10] = test system: MCF7; experiment: Cytotoxicity against human MCF7 cells after 48 hrs by MTT assay; type: functional, cell-based; settings: MCF7, 48 h
Summary of the method: (§3)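 Cells kept in RPMI with 10% FBS at 37 °C, 5% CO2. Log-phase cells were treated in triplicate with 0-10 µM compound for 48 h at 37 °C in humidified 5% CO2. Viability was read by MTT absorbance on a plate reader.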

[11] = test system: SF-268; experiment: Cytotoxicity against human SF268 cells after 48 hrs by MTT assay at up to 10 uM; type: functional, cell-based; summary of the method: as §3
[12] = test system: NCI-H460; experiment: Cytotoxicity against human NCI-H460 cells after 48 hrs by MTT assay at up to 10 uM; type: functional, cell-based; summary of the method: as §3

T1 sequence (P11388 whole entry): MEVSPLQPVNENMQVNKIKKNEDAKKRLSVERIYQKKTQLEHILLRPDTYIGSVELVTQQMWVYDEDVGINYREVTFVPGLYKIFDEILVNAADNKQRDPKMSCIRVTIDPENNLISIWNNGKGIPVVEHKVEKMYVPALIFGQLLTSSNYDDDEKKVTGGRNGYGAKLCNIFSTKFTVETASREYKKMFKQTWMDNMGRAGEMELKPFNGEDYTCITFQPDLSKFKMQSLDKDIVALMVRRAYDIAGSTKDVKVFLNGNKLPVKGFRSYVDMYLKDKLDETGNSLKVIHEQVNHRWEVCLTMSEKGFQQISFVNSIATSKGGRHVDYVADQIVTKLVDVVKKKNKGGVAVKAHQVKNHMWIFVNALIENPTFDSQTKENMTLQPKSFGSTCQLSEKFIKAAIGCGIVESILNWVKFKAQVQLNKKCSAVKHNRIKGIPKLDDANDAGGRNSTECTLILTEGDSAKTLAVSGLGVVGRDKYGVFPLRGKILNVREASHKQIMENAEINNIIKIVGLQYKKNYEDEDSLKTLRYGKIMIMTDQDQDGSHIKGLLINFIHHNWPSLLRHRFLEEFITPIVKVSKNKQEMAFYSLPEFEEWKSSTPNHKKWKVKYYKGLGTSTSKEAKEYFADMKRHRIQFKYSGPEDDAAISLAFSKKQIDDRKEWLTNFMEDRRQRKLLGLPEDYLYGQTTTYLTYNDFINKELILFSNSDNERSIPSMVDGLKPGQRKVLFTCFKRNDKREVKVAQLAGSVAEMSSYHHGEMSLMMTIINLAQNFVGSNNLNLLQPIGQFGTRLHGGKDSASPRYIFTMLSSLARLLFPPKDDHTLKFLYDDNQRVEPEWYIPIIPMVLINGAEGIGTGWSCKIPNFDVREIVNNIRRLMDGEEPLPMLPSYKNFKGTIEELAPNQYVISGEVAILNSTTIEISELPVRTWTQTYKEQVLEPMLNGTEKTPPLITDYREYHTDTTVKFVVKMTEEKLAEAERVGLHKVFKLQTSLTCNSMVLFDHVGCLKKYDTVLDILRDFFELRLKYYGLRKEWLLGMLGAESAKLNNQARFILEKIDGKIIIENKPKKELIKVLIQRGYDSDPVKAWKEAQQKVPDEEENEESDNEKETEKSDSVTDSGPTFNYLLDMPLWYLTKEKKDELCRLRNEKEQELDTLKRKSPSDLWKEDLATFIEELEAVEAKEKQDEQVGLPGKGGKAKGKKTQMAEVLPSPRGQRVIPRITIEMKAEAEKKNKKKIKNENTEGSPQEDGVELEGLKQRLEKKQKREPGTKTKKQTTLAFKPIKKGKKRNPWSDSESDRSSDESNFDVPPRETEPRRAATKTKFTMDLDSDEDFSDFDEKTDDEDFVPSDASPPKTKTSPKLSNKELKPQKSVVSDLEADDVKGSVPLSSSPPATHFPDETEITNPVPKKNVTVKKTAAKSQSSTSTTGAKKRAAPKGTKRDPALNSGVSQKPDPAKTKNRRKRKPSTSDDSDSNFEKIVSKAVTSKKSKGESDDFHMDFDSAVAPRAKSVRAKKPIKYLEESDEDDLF

SMILES | Activity [1] | Activity [2] | Activity [3] | IC12 (concentration giving a 12 mm inhibition zone) [4] [µg/mL] | also measured
COC(=O)[C@]1(C)CC[C@]2(C)CC[C@]3(C)C4=CC(=O)c5c(cc(O)c(O)c5C(=O)O)[C@]4(C)CC[C@@]3(C)[C@@H]2C1 | inactive |  |  |  | 
COC(=O)[C@]1(C)CC[C@]2(C)CC[C@]3(C)C4=CC(=O)c5c(cc(O)c(O)c5C=O)[C@]4(C)CC[C@@]3(C)[C@@H]2C1 | inactive |  |  |  | 
COC(=O)[C@]1(C)CC[C@]2(C)CC[C@]3(C)C4=CCc5c(cc(O)c(O)c5C)[C@]4(C)CC[C@@]3(C)[C@@H]2C1 | inactive |  |  |  | 
COc1cc([C@@H]2c3cc4c(cc3[C@@H](O[C@@H]3O[C@@H]5CO[C@@H](C)O[C@H]5[C@H](O)[C@H]3O)[C@H]3COC(=O)[C@H]23)OCO4)cc(OC)c1O | inactive |  |  |  | 
CC1=C(O)C(=O)C=C2C1=CC=C1[C@@]2(C)CC[C@@]2(C)[C@@H]3C[C@](C)(O)C(=O)C[C@]3(C)CC[C@]12C [20ALPHA-HYDROXYTINGENONE] |  | inactive | inactive | 185 | 
CC1=C2C3=CC=C4C(=CC(=O)C(O)=C4C)[C@]3(C)CC[C@@]2(C)[C@@H]2C[C@@H](C)[C@@H](O)C(=O)C2C1 (stereo not given in full) [BALAENONOL] |  | inactive | inactive | 220 | 
CC[C@@]1(O)C(=O)OCc2c1cc1n(c2=O)Cc2cc3ccccc3nc2-1 [CAMPTOTHECIN] |  |  |  | >20 | Activity [5]: 0.6 µg/mL; Activity [6]: 110 µg/mL
C[C@@]1(C(=O)O)CC[C@]2(C)CC[C@]3(C)C4=CC(=O)c5c(cc(O)c(O)c5C(=O)O)[C@]4(C)CC[C@@]3(C)[C@@H]2C1 [DEMETHYLZEYLASTERONE] | Active |  |  |  | pIC50 [7]: 4.75; Activity [8]: Active; Activity [9]: Active; pIC50 [10]: 4.90; Activity [11]: inactive; Activity [12]: inactive
COC1=C(N)C(=O)c2nc(-c3nc(C(=O)O)c(C)c(-c4ccc(OC)c(OC)c4O)c3N)ccc2C1=O [STREPTONIGRIN] |  |  |  | <0.4 | Activity [5]: 0.4 µg/mL
CC1=C(O)C(=O)C=C2C1=CC=C1[C@@]2(C)CC[C@@]2(C)[C@@H]3C[C@@H](C)C(=O)C[C@]3(C)CC[C@]12C [TINGENONE] |  | inactive | inactive | 325 | 

Source: ChEMBL document CHEMBL1156357, “Catalytic inhibition of topoisomerase IIalpha by demethylzeylasterone, a 6-oxophenolic triterpenoid from Kokoona zeylanica” (J Nat Prod, 2001)
